ChEMBL document CHEMBL1240314, “Small-molecule inhibitor of p53 binding to mitochondria protects mice from gamma radiation” (2006)
Active and inactive are the calls of the source. The calls are words filed in the database; no cut-off is given here.

Tests used:
[1] = molecular target: Cellular tumor antigen p53 (Homo sapiens) (UniProt P04637); test: Inhibition of p53-dependent transactivation of p21 in gamma-stimulated human ConA cells; type: cell-based
Method in brief: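 ConA cells given 10 µM test agent and 10 Gy gamma irradiation. Protein extracts taken 6 h post-irradiation and p21 detected by immunoblotting.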

[2] = molecular target: Cellular tumor antigen p53 (Mus musculus) (UniProt P02340); test: Binding affinity to p53 in gamma irradiated mouse thymocyte assessed as cytosolic caspase 8 concentration at 10 uM after 2 hrs
HEK-293T = test: Antiapoptotic activity against Bax gene-induced apoptosis in human 293T cells transfected with pTZV3-CMV-Bax at 10 uM after 24 hrs; type: functional, cell-based
Method in brief: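 Bax delivered by transient transfection of 293T and HT1080 cells with CMV-Bax construct (Lipofectamine Plus); compound at 10 mM as printed; apoptosis scored 24 h after transfection by annexin/PI staining on FACScan.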

BJ = test: Induction of p21 mRNA expression in 5-fluorouracil-stimulated human BJ cells; type: functional, cell-based
Method in brief: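 Wild-type and p53-deficient cell pairs stimulated with 5-FU ([…] as printed) or gamma irradiation (10 or 15 Gy); p21 mRNA quantified by real-time PCR; means ± s.d., n = 3.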

[3] = molecular target: Cellular tumor antigen p53 (Homo sapiens) (UniProt P04637); test: Inhibition of p53 in human ConA cells assessed as effect on cell cycle distribution at 10 uM after 24 hrs; type: cell-based
Method in brief: (§1)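 ConA cells given 10 µM test agent, with or without 10 Gy gamma irradiation. Cell-cycle distribution measured 24 h later.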

MCF7 [4] = test: Induction of Puma gene expression in UV-induced human MCF7 cells; type: functional, cell-based
Method in brief: (§2)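 Northern blot: 10 mg RNA (so in the source) isolated 18 h after UV (8.5 J m–2) or doxorubicin (125 mg ml–1 as printed) from MCF7 or U2OS cells and p53-knockdown (lentiviral shRNA) counterparts; hybridized with 32P-labeled full-length cDNA probes for Bax, Noxa, Puma; 18S rRNA loading control.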

[5] = molecular target: Cellular tumor antigen p53 (Mus musculus) (UniProt P02340); test: Inhibition of p53-dependent transcription of puma in gamma-stimulated mouse thymocyte
MCF7 [6] = test: Induction of Noxa gene expression in human MCF7 cells; type: functional, cell-based; method in brief: as §2
[7] = molecular target: Cellular tumor antigen p53 (Homo sapiens) (UniProt P04637); test: Inhibition of p53-mediated transactivation of promoter cyclin G in human H1299 cells at 10 uM after 48 hrs by luciferase reporter assay; type: cell-based
[8] = molecular target: Cellular tumor antigen p53 (Homo sapiens) (UniProt P04637); test: Binding affinity to p53 assessed as reduction in mitochondrial-bound p53 level at 25 uM
Method in brief: (§3)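 Cell-free reconstitution: freshly isolated HeLa or Saos-2 mitochondria (40 mg as printed) incubated 1 h at 37 °C with purified baculoviral human wild-type p53 (60 ng) plus compound in MS buffer with CaCl2; mitochondria pelleted, washed three times, p53 cosedimentation by western blot, mt-Hsp75 loading control.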

Mus musculus [9] = test: Protection against 9 Gy gamma radiation-induced death in mouse assessed as increase in survival at 40 mg/kg, ip; type: functional; details: route intraperitoneal
Method in brief: (§4)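 Male C57Bl/6J mice, 8–10 weeks old, given a single 40 mg kg–1 intraperitoneal dose 30 min before total-body gamma irradiation (137Cs, 4 Gy min–1) at 8 or 9 Gy. Survival followed. Ten mice per subgroup; three independent repeats.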

HT-1080 = test: Antiapoptotic activity against Bax gene-induced apoptosis in human HT1080 cells transfected with pTZV3-CMV-Bax at 10 uM after 24 hrs; type: functional, cell-based
U2OS [10] = test: Induction of Bax gene expression in doxorubicin-induced human U2OS cells; type: functional, cell-based; method in brief: as §2
H1299 = test: Inhibition of TNFalpha induced NF-kappaB activation in human H1299 cells; type: cell-based
Thymocyte [11] = test: Induction of Puma gene expression in mouse thymocytes; type: functional, cell-based
[12] = molecular target: Cellular tumor antigen p53 (Mus musculus) (UniProt P02340); test: Binding affinity to p53 in gamma irradiated mouse thymocyte assessed as cytosolic p53 concentration at 10 uM after 2 hrs
[13] = molecular target: Cellular tumor antigen p53 (Mus musculus) (UniProt P02340); test: Binding affinity to p53 in gamma irradiated mouse thymocyte assessed as cytosolic Bcl-2 concentration at 10 uM after 2 hrs
MCF7 [14] = test: Induction of Bax gene expression in human MCF7 cells; type: functional, cell-based; method in brief: as §2
[15] = molecular target: Cellular tumor antigen p53 (Homo sapiens) (UniProt P04637); test: Binding affinity to p53 assessed as reduction in mitochondrial-bound p53 level at 10 uM; method in brief: as §3
[16] = molecular target: Cellular tumor antigen p53 (Homo sapiens) (UniProt P04637); test: Inhibition of p53-dependent transcription of bax in doxorubicin-induced human U2OS cells; type: cell-based
Method in brief: (§5)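 Northern analysis of U2OS cells, p53 wild-type and shRNA p53-knockdown. Induction by UV 8.5 J m–2 or Dox […]. RNA isolated 18 h after treatment; 10 µg hybridised with 32P-labelled full-length cDNA probes for Bax, Noxa or Puma. 18S rRNA used as loading control.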

U2OS [17] = test: Induction of Bax gene expression in human U2OS cells; type: functional, cell-based; method in brief: as §2
[18] = Antiapoptotic activity against gamma irradiation-induced apoptosis in mouse thymocyte assessed as cytosolic Cyt c concentration at 20 uM; type: functional, cell-based
Method in brief: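 Thymocytes (20 × 10^6) from 5-week-old C57Bl/6J mice irradiated with 10 Gy gamma, with or without compound ([…] as printed); cytosolic fractions isolated 5 h after irradiation and probed for cytochrome c by western blot.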

[19] = molecular target: Cellular tumor antigen p53 (Homo sapiens) (UniProt P04637); test: Inhibition of p53-dependent transcription of noxa in doxorubicin-induced human U2OS cells; type: cell-based; method in brief: as §5
[20] = molecular target: Cellular tumor antigen p53 (Homo sapiens) (UniProt P04637); test: Inhibition of p53-dependent transcription of bax in human MCF7 cells; type: cell-based
Method in brief: (§6)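 Northern analysis of MCF7 cells, p53 wild-type and shRNA p53-knockdown. Induction by UV 8.5 J m–2 or Dox […]. RNA isolated 18 h after treatment; 10 µg hybridised with 32P-labelled full-length cDNA probes for Bax, Noxa or Puma. 18S rRNA used as loading control.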

[21] = molecular target: Cellular tumor antigen p53 (Homo sapiens) (UniProt P04637); test: Inhibition of p53-mediated apoptosis in human WI38 cells assessed as cell survival at 10 uM after 24 hrs by methylene blue assay; type: cell-based; details: WI-38
U2OS [22] = test: Induction of Puma gene expression in doxorubicin-induced human U2OS cells; type: functional, cell-based; method in brief: as §2
[23] = molecular target: Cellular tumor antigen p53 (Homo sapiens) (UniProt P04637); test: Inhibition of p53 in gamma-stimulated human ConA cells assessed as effect on cell cycle distribution at 10 uM after 24 hrs; type: cell-based; method in brief: as §1
WI-38 = test: Antiapoptotic activity against TNF-alpha induced apoptosis in human WI38 cells assessed as cell survival at 0.1 uM to 10 uM after 24 hrs by methylene blue assay in presence of 0.5 ug/ml cycloheximidine; type: functional, cell-based
NCI-H1299 = test: Antiapoptotic activity against staurosporine-induced cell death in human H1299 cells assessed as cell survival at 10 uM after 24 hrs by methylene blue assay; type: functional, cell-based
U2OS [24] = test: Induction of Puma gene expression in human U2OS cells; type: functional, cell-based; method in brief: as §2
MCF7 [25] = test: Induction of Bax gene expression in UV-induced human MCF7 cells; type: functional, cell-based; method in brief: as §2
Mus musculus [26] = test: Protection against 8 Gy gamma radiation-induced death in mouse assessed as increase in survival at 40 mg/kg, ip; type: functional; details: route intraperitoneal; method in brief: as §4
[27] = molecular target: Cellular tumor antigen p53 (Homo sapiens) (UniProt P04637); test: Inhibition of p53-dependent transcription of noxa in human MCF7 cells; type: cell-based; method in brief: as §6
Thymocyte [28] = test: Induction of p21 mRNA expression in gamma-stimulated mouse thymocytes
[29] = molecular target: Cellular tumor antigen p53 (Homo sapiens) (UniProt P04637); test: Inhibition of p53-dependent transcription of bax in UV-stimulated human […] cells; type: cell-based; method in brief: as §6

Sequence of Cellular tumor antigen p53 (Mus musculus) (P02340 whole entry): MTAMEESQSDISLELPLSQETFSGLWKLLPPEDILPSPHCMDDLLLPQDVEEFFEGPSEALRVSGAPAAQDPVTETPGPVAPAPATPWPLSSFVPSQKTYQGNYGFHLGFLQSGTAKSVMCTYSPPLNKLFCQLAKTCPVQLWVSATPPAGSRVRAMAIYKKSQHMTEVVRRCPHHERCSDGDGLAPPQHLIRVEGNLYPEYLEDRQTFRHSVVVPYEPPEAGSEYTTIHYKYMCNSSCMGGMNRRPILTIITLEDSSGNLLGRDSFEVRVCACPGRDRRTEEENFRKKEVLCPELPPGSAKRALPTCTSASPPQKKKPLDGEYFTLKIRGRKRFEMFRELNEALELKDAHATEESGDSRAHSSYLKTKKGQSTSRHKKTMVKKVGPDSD
Sequence of Cellular tumor antigen p53 (Homo sapiens) (P04637 whole entry, looked up): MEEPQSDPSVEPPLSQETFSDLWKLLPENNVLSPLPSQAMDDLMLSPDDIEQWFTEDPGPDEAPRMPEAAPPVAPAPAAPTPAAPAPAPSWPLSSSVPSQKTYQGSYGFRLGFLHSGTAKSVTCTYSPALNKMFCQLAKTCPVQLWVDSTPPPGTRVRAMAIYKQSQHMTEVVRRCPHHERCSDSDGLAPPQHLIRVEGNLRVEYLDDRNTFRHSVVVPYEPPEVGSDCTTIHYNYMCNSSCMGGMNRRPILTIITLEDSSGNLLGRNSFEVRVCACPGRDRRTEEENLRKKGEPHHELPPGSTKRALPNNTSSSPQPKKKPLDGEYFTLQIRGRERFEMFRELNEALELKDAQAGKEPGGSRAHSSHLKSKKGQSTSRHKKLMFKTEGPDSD

With `NS(=O)(=O)C#Cc1ccccc1` the inhibition [1] was “inactive”, the Activity [2] was “inactive” and the Activity (HEK-293T) was “inactive”. For the same molecule, the Activity (BJ) was “inactive”, the inhibition [3] was “inactive” and the Activity (MCF7 [4]) was “inactive”. For the same molecule, the inhibition [5] was “inactive”, the Activity (MCF7 [6]) was “inactive” and the inhibition [7] was “inactive”. For the same molecule, the Activity [8] was “Active”, the Activity (Mus musculus [9]) was 50% and the Activity (HT-1080) was “inactive”. For the same molecule, the Activity (U2OS [10]) was “inactive”, the inhibition (H1299) was “inactive” and the Activity (Thymocyte [11]) was “inactive”. The Activity [12] was “inactive”, the Activity [13] was “inactive” and the Activity (MCF7 [14]) was “inactive”. The Activity [15] was “Active”, the inhibition [16] was “inactive” and the Activity (U2OS [17]) was “inactive”. The Activity [18] was “Active”, the inhibition [19] was “inactive” and the inhibition [20] was “inactive”. For the same molecule, the inhibition [21] was “Active”, the Activity (U2OS [22]) was “inactive” and the inhibition [23] was “inactive”. For the same molecule, the Activity (WI-38) was “inactive”, the Activity (NCI-H1299) was “inactive” and the Activity (U2OS [24]) was “inactive”. For the same molecule, the Activity (MCF7 [25]) was “inactive”, the Activity (Mus musculus [26]) was 70% and the inhibition [27] was “inactive”. The Activity (Thymocyte [28]) was “inactive” and the inhibition [29] was “inactive”.
